Data: ChEMBL document CHEMBL5576140, “Computational Design of Pore-Forming Peptides with Potent Antimicrobial and Anticancer Activities” (J Med Chem, 2024)
Active and inactive are the calls of the source. No cut-off for these calls is given here.

What was measured:
K562 [1] = test: pH-dependent anticancer activity against human K562 cells in PBS medium at 10 uM incubated for 1 hr; format: functional, cell-based
How it was run: (§1)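 Cells cultured in RPMI, DMEM or PBS, each adjusted to pH 8, 7 or 6, plus one unadjusted (~7.6). Peptide at 10 μM for only 1 h, to limit pH drift from CO₂-bicarbonate buffering. Cell viability read. Controls were melittin, ampicillin and PBS. Two independent repetitions; effects analysed by ANOVA.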

MOLM-13 = test: Anti-cancer activity against human MOLM-13 cells incubated for 24 hrs by WST assay; format: functional, cell-based; details: MOLM-13, 24 h
Staphylococcus aureus = test: Depolarization of cytoplasmic membrane in Staphylococcus aureus ATCC 12600 at MIC measured for 45 mins by DiSC3-(5) dye based assay; format: functional, organism-based
How it was run: (§2)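 Bacteria loaded with membrane-potential dye DiSC3-(5), then treated with peptide at its MIC for the respective strain; depolarization read as rise in dye fluorescence; polymyxin B and levofloxacin as reference antibiotics.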

[2] = Toxicity in neutropenic CD-1 mouse deep thigh infection model infected with Acinetobacter baumannii ATCC 19606 assessed as body weight change at 1.33 mg/kg, ip measured after 4 days; format: organism-based; details: in vivo, 96 h, time 4 day
How it was run: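 Neutropenic mice infected intramuscularly in the right thigh with 10⁶ cells per mL of A. baumannii ATCC 19606. […] Body weight monitored for toxicity. Euthanasia 4 days post-infection (day 8). n = 6 per group, from three inocula.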

HL-60 [3] = test: pH-dependent anticancer activity against human HL-60 cells in PBS medium at 10 uM incubated for 1 hr; format: functional, cell-based; how it was run: as §1
Escherichia coli [4] = test: Depolarization of cytoplasmic membrane in Escherichia coli ATCC 11775 at MIC measured for 45 mins by DiSC3-(5) dye based assay; format: functional, organism-based; how it was run: as §2
HL-60 [5] = test: pH-dependent anticancer activity against human HL-60 cells in RPMI medium at 10 uM incubated for 1 hr; format: functional, cell-based; how it was run: as §1
Acinetobacter baumannii [6] = test: Induction of outer membrane permeabilization in Acinetobacter baumannii ATCC 19606 measured for 20 mins by NPN uptake assay; format: functional, organism-based
HCT-116 [7] = test: pH-dependent anticancer activity against human HCT-116 cells in RPMI medium at 10 uM incubated for 1 hr; format: functional, cell-based; how it was run: as §1
Enterococcus faecium = test: Depolarization of cytoplasmic membrane in Enterococcus faecium ATCC 700221 at MIC measured for 45 mins by DiSC3-(5) dye based assay; format: functional, organism-based; how it was run: as §2
[8] = Toxicity against reconstructed human skin model assessed as irritation at 50 uM incubated for 1 hr followed by compound washout measured after 42 hrs by MTT assay; format: tissue-based, Skin of body
How it was run: (§3)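 Reconstructed human epidermis with stratum corneum, per OECD TG 439 skin irritation guideline. Tissues exposed 1 h to peptide at 50 μM, then 42 h post-treatment incubation. Viability read by MTT. Controls were SDS and melittin.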

MCF7 [9] = test: pH-dependent anticancer activity against human MCF7 cells in RPMI medium at 10 uM incubated for 1 hr; format: functional, cell-based; how it was run: as §1
T-cell line = test: Cytotoxicity against human T-lymphocytes assessed as deleterious effect upto 50 uM by flow cytometry; format: toxicity, cell-based
How it was run: (§4)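 Whole blood from a healthy donor treated with peptides up to 50 μM; effect on B and T lymphocytes, granulocytes and monocytes assessed.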

HCT-116 [10] = test: pH-dependent anticancer activity against human HCT-116 cells in PBS medium at 10 uM incubated for 1 hr; format: functional, cell-based; how it was run: as §1
Acinetobacter baumannii [11] = test: Depolarization of cytoplasmic membrane in Acinetobacter baumannii ATCC 19606 at MIC measured for 45 mins by DiSC3-(5) dye based assay; format: functional, organism-based; how it was run: as §2
Acinetobacter baumannii [12] = test: Anti-infective activity against Acinetobacter baumannii ATCC 19606 infected in neutropenic CD-1 mouse deep thigh infection model assessed as reduction in bacterial load at 1.33 mg/kg, ip measured after 4 days; format: functional, organism-based; details: time 4.0 day
How it was run: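 Neutropenic mice infected intramuscularly in right thigh with 10⁶ cells per mL A. baumannii ATCC 19606; single intraperitoneal peptide dose at 10× MIC; bacterial load determined 4 days after treatment (euthanized day 8); n = 6 per group from three inocula; one-way ANOVA with Dunnett's test versus untreated.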

[13] = Stability in simulated pore POPC lipid bilayer membrane; format: physicochemical
How it was run: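 Coarse-grained MD with the "scaled" Martini force field, peptides in POPC membrane, 51 μs. Counts transmembrane peptides at 51 μs. Water beads within 2 nm vertically of membrane centre and peptide–peptide interaction energy averaged over 48–51 μs. Contacts (salt bridge or stacking) scored below 0.8 nm and called stable if present ≥50% of the time.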

[14] = Anti-cancer activity against human NHDF cells incubated for 72 hrs by Cell Titer Glo assay; format: toxicity, cell-based
MCF7 [15] = test: pH-dependent anticancer activity against human MCF7 cells in PBS medium at 10 uM incubated for 1 hr; format: functional, cell-based; how it was run: as §1
Pseudomonas aeruginosa [16] = test: Depolarization of cytoplasmic membrane in Pseudomonas aeruginosa PAO1 at MIC measured for 45 mins by DiSC3-(5) dye based assay; format: functional, organism-based; how it was run: as §2
HL-60 [17] = test: pH-dependent anticancer activity against human HL-60 cells in DMEM medium at 10 uM incubated for 1 hr; format: functional, cell-based; how it was run: as §1
HL-60 [18] = test: Anti-cancer activity against human HL-60 cells at 10 uM incubated for 30 mins; format: functional, cell-based
[19] = Toxicity against reconstructed human skin model assessed as tissue viability at 50 uM incubated for 1 hr followed by compound washout measured after 42 hrs by MTT assay; format: tissue-based, Skin of body; details: read-out: Activity; how it was run: as §3
SUD4 = test: Anti-cancer activity against human SU-DHL-4 cells incubated for 24 hrs by WST assay; format: functional, cell-based; details: SU-DHL-4, 24 h
MCF7 [20] = test: Induction of apoptosis in human MCF7 cells in DMEM medium at pH 6 assessed as increase in cleaved capase-3 level at 10 uM; format: functional, cell-based
How it was run: (§5)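 MCF-7 cells treated with peptides at pH 6; apoptosis detected by immunoblotting for cleaved PARP and cleaved caspase-3.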

Klebsiella pneumoniae [21] = test: Induction of outer membrane permeabilization in Klebsiella pneumoniae ATCC 13883 measured for 20 mins by NPN uptake assay; format: functional, organism-based
How it was run: (§6)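 Outer-membrane permeabilization of Gram-negative bacteria read as rise in fluorescence of the lipophilic dye NPN, which enters only when outer-membrane integrity is compromised. Peptides applied at their MIC against the respective strain; polymyxin B and levofloxacin as reference antibiotics. Triplicates.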

K562 [22] = test: pH-dependent anticancer activity against human K562 cells in DMEM medium at 10 uM incubated for 1 hr; format: functional, cell-based; how it was run: as §1
K562 [23] = test: pH-dependent anticancer activity against human K562 cells in RPMI medium at 10 uM incubated for 1 hr; format: functional, cell-based; how it was run: as §1
MCF7 [24] = test: Induction of apoptosis in human MCF7 cells in DMEM medium at pH 6 assessed as increase in cleaved PARP level at 10 uM; format: functional, cell-based; how it was run: as §5
MCF7 [25] = test: pH-dependent anticancer activity against human MCF7 cells in DMEM medium at 10 uM incubated for 1 hr; format: functional, cell-based; how it was run: as §1
Escherichia coli [26] = test: Induction of outer membrane permeabilization in Escherichia coli ATCC 11775 measured for 20 mins by NPN uptake assay; format: functional, organism-based
Monocyte = test: Cytotoxicity against human monocytes assessed as deleterious effect upto 50 uM by flow cytometry; format: toxicity, cell-based; how it was run: as §4
Pseudomonas aeruginosa [27] = test: Induction of outer membrane permeabilization in Pseudomonas aeruginosa PAO1 measured for 20 mins by NPN uptake assay; format: functional, organism-based; how it was run: as §6
Klebsiella pneumoniae [28] = test: Depolarization of cytoplasmic membrane in Klebsiella pneumoniae ATCC 13883 at MIC measured for 45 mins by DiSC3-(5) dye based assay; format: functional, organism-based; how it was run: as §2
HCT-116 [29] = test: pH-dependent anticancer activity against human HCT-116 cells in DMEM medium at 10 uM incubated for 1 hr; format: functional, cell-based; how it was run: as §1
Staphylococcus carnosus = test: Antimicrobial activity against Staphylococcus carnosus CCM 4838T incubated for 24 hrs by broth microdilution assay; format: functional
B cell = test: Cytotoxicity against human B-lymphocytes assessed as deleterious effect upto 50 uM by flow cytometry; format: toxicity, cell-based; how it was run: as §4
[30] = Cytotoxicity against human granulocytes assessed as deleterious effect upto 50 uM by flow cytometry; format: toxicity, cell-based; details: granulocyte; how it was run: as §4
[31] = Anti-cancer activity against human MEC-1 cells incubated for 24 hrs by WST assay; format: functional, cell-based; details: MEC1, 24 h

Substance: H-HHHHLKKILKKLFQFINQLDNQLQDIHHHH-OH
- Activity (K562 [1]): Active
- IC50 (MOLM-13): 1 µM
- Activity (Staphylococcus aureus): Active
- Activity [2]: Non-Toxic
- Activity (HL-60 [3]): Active
- Activity (Escherichia coli [4]): Active
- Activity (HL-60 [5]): Active
- Activity (Acinetobacter baumannii [6]): inactive
- Activity (HCT-116 [7]): Active
- Activity (Enterococcus faecium): Active
- Activity [8]: Non-Toxic
- Activity (MCF7 [9]): Active
- Activity (T-cell line): Non-Toxic
- Activity (HCT-116 [10]): Active
- Activity (Acinetobacter baumannii [11]): Active
- Activity (Acinetobacter baumannii [12]): inactive
- Stability [13]: Stable
- IC50 at 72 h [14]: > 200 µM
- Activity (MCF7 [15]): Active
- Activity (Pseudomonas aeruginosa [16]): Active
- Activity (HL-60 [17]): Active
- Activity (HL-60 [18]): Active
- viability at 1 h, 50 µM [19]: 100%
- IC50 (SUD4): 1 µM
- Activity (MCF7 [20]): Active
- Activity (Klebsiella pneumoniae [21]): Active
- Activity (K562 [22]): Active
- Activity (K562 [23]): Active
- Activity (MCF7 [24]): Active
- Activity (MCF7 [25]): Active
- Activity (Escherichia coli [26]): Active
- Activity (Monocyte): Non-Toxic
- Activity (Pseudomonas aeruginosa [27]): Active
- Activity (Klebsiella pneumoniae [28]): Active
- Activity (HCT-116 [29]): Active
- MIC (Staphylococcus carnosus): > 50 µM
- Activity (B cell): Non-Toxic
- Activity [30]: Non-Toxic
- IC50 [31]: 1 µM
